Common to all, as to assay type: functional
One assay has as its system K562. Briefly: Antiproliferative activity against human K562 cells. The essentials: (§1)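 HUVEC and K562 (DSM ACC 10) cells were exposed to compounds and growth was scored against untreated controls. The readout is GI50, the concentration that cuts growth of treated cells to half that of untreated cells.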
A further assay has as its system HeLa. Briefly: Cytotoxicity against human HeLa cells. An outline of the steps: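 HeLa cervix carcinoma cells (DSM ACC 57) were treated with compounds. The readout is CC50, the concentration that kills 50% of treated cells.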
For a further assay, the system named is HUVEC. Briefly: Antiproliferative activity against HUVEC cells. The note with it: Homo sapiens. An outline of the steps:
as §1

As usually defined, the GI50 is the concentration giving 50% growth inhibition. Higher therefore signals lower sensitivity of the cells. As a reminder, the CC50 is the concentration giving 50% cytotoxicity. High values mean better tolerance by the cells, low ones harm at low concentration. Turning to `CC1=CC(=O)/C(=C(\C)N)C(=O)O1`, the GI50 was 9 µM in the assay with K562 and 68.2 µM in the assay with HUVEC. In the assay on HeLa, this molecule registered a half-maximal cytotoxic concentration (CC50) of 104 µM.
Taken in the same sequence, the figures for `CC(=O)N1CCc2c([nH]c3ccccc23)C1` were 33.3 µM, 41.1 µM and 23.8 µM.
Take `Cc1ccc(NC(=O)c2ccc(CN3CCN(C)CC3)cc2)cc1Nc1nccc(-c2cccnc2)n1` [IMATINIB]: the concentration for 50% growth inhibition (GI50) with K562 came out at 0.17 µM; in the assay on HUVEC, 18.5 µM. The molecule also came in with a CC50 with HeLa of 65.8 µM.
As to `CC1=CC(=O)/C(=C(\C)NCCc2ccc(O)cc2)C(=O)O1` [FUSAMINE], the GI50 turned out to be 37.6 µM in the assay on K562 and 37.3 µM with HUVEC. The molecule further had a half-maximal cytotoxic concentration (CC50) in the assay on HeLa of 23.3 µM.
Taken in the same sequence, the figures for `C/C=C(\C)C(=O)NCC(C)C` were over 300 µM, over 300 µM and over 300 µM.
Turning to `O=C(CO)c1cccn1CCc1ccc(O)cc1` [FUSARINE], the GI50 in the assay on K562 and with HUVEC was over 200 µM throughout. The molecule also gave a CC50 in the assay with HeLa of over 200 µM.
